Screening data: PubChem BioAssay, Broad Institute
Compounds with a hit are over-represented: about 3.5% of the library has one in this group of screens.
esBAF inh: SWI/SNF esBAF complex inhibition | reporter increase, % at 12.5 µM | AID 602393 | mouse ES cells, Bmi1-luciferase knock-in reporter, 24 h; 100% = twice the neutral-well signal | 350,000 tested, 2% active; in the data active = activation above about 40%; inconclusive = no clear call, values can overlap the other calls;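 also: 0% = median of the plate's neutral control wells and 100% = double that signal; a rise in the Bmi1 reporter signal indicates esBAF inhibition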
MITF act: increases MITF-driven TRPM1 promoter luciferase signal | SK-MEL-5 TRPM1-promoter luciferase, 24 h; % of positive control, neutral wells = 0 | activation, % at 12.5 µM | 300,000 tested, 0.75% active | AID 588334;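 active = mean activation of at least 80% with every replicate also reaching 80%; inconclusive = mean reaches 80% but some replicate falls short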;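 also: 0% = neutral control wells and 100% = parthenolide positive control wells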
Wnt bcat act: activators of Wnt/beta-catenin signaling. Wnt/beta-catenin reporter cell assay, activator, plate reader. 300,000 tested, 1.2% active. activation, % at 9.35 µM; in the data active = activation above about 30%, passing the limit was not always enough; inconclusive = no clear call, values can overlap the other calls;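 also: 0% = neutral control wells and 100% = positive control wells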
Env fusion inh: blocks HIV Env-driven cell-cell fusion; HeLa-JRFL Env/CEM21 cell fusion, luciferase; inhibition, % at 12.3 µM; 360,000 tested, 1.1% active;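 active = mean replicate inhibition score of at least 50 and every replicate individually at or above 50; inconclusive = only one of the two criteria met; inactive = mean below 50 and not all replicates reaching 50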;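 also: 0% = plate neutral controls and 100% = maraviroc near 300 nM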
Cneo AK release: causes C. neoformans cell lysis; adenylate kinase release luminescence, 4 h; normalised: neutral wells 0, clomiphene wells 100; lysis activity, % at 15 µM; 360,000 tested, 0.2% active; AID 651654;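 active = mean lysis activity across replicates of at least 80%, whatever share of replicates individually reach that level; inactive = mean lysis activity below 80%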
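Material: C. neoformans cells | Amount: Yeast cell density of 5 × 10^6 cells/mL | Medium: Fresh YPD growth medium | Dosing: Single dose | Times: Static 4 h at 37 °C with compound, 1 h detection | Detection: AK luminescence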
ERAP1 HTS inh: inhibitors of human ERAP1 aminopeptidase. recombinant ERAP1, Leu-AMC fluorescence, 60 min. 340,000 tested, 0.15% active. inhibition, % at 10.7 µM;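 active = mean replicate inhibition of at least 30%, or all replicates individually reaching that 30% level; inactive = mean below 30% and not every replicate reaching it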;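 also: 0% = neutral control wells and 100% = L-leucinethiol positive control wells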
Target sequence (Q9NZ08 whole entry, looked up): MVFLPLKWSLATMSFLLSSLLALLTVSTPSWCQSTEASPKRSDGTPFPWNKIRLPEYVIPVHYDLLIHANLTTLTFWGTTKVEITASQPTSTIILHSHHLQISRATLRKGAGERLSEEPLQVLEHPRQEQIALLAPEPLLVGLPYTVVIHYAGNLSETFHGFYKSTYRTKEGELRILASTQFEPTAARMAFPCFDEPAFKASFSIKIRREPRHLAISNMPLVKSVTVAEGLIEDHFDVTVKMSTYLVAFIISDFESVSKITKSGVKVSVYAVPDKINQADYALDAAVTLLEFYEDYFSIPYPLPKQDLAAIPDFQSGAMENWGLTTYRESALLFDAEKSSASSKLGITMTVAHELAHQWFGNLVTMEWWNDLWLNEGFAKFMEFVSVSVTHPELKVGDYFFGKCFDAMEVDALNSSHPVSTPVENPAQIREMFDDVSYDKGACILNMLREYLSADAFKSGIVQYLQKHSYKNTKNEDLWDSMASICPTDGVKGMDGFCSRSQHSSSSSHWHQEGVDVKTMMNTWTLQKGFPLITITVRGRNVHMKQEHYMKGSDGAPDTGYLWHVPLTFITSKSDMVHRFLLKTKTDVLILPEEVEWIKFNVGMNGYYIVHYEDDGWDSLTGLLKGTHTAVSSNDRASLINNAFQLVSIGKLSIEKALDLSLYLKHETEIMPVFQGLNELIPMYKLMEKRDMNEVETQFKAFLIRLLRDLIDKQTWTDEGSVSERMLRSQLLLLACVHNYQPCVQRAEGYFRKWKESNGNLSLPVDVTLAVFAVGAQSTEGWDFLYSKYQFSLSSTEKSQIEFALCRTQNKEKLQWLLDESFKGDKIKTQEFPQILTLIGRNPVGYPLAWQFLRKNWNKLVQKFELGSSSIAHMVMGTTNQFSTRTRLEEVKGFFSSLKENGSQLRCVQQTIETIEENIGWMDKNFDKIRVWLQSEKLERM
* marks the source's active call; other numbers are inactive results; ? = inconclusive; . = no result given; ! = a repeat was not active; [ ] = dose if it differs, or a comment.

SMILES | esBAF inh | MITF act | Wnt bcat act | Env fusion inh | Cneo AK release | ERAP1 HTS inh
O=[N+]([O-])c1ccccc1OCCOc1ccccc1[N+](=O)[O-] | . | . | 19 | -41 | . | .
CCOC(=O)c1c(C)c(C(=O)Nc2ccc(N(C)C)cc2)c(C)n1CC | 47* | -21 | -3 | . | -2 | 2
Cc1cccc(NC(=O)Nc2cccc(F)c2)n1 | 68* | 20 | . | . | -1 | .
CCCNC(=O)C[C@@H]1CC[C@@H]2[C@H](COC[C@H](O)CN2S(=O)(=O)c2ccc(Oc3ccccc3)cc2)O1 | -10 | . | . | -2[16.7 µM] | 8 | 0
COC(=O)N1CCc2c(sc(NC(=O)C3COc4ccccc4O3)c2C(N)=O)C1 (stereo unspecified) | 50* | 67 | 14 | -17 | -5 | -6
Cc1nn(C(=O)c2cccs2)c(N)c1-c1ccccc1 | 85* | 90* | 47* | -52 | -22 | 4
CS(=O)(=O)c1ccc(-c2cccc(NC(=O)c3ccc(Br)o3)c2)nn1 | . | -16 | -5 | -22 | -1 | 2
O=C(C[C@H]1C[C@H]2c3cc(NC(=O)c4ccc5c(c4)OCO5)ccc3O[C@H]2[C@H](CO)O1)NCc1ccc(Oc2ccccc2)cc1 | -33 | . | . | 73*[16.7 µM] | 5 | 2
CCCC#Cc1cnc2c(c1)C(=O)N([C@H](C)CO)C[C@@H](C)[C@H](CN(C)C(=O)Nc1c(C)noc1C)O2 | -4 | . | . | -9[16.7 µM] | -4 | 7
COc1cccc(-n2cnc3sc(-c4ccccc4)cc3c2=O)c1 | 47* | 101* | 24 | -5 | 1 | 0
O=C(Nc1cccc(F)c1)N1CC(=O)N2[C@H](CO)[C@H](c3ccc(C#Cc4cccnc4)cc3)[C@H]2C1 | . | . | . | . | . | 1
O=[N+]([O-])c1ccc2cn(-c3ccccc3)nc2c1 | 61* | 54 | 26 | -61 | -2 | -2
Cn1c(SCc2ccc(F)cc2)nnc1-c1ccccn1 | 41* | 52 | 43* | -147 | 0 | .
C[C@H](CO)N1C[C@H](C)[C@H](CN(C)C(=O)Cc2ccncc2)Oc2ncc(C#C[C@@H](C)O)cc2C1=O | 2 | . | . | -7[16.7 µM] | 3 | -5
COc1nc(-c2ccccc2)ccc1-c1noc(C)n1 | 31 | . | 50* | -185 | . | 2
CCCC#Cc1cnc2c(c1)C(=O)N([C@H](C)CO)C[C@@H](C)[C@H](CN(C)Cc1ccncc1)O2 | 0 | . | . | -2[16.7 µM] | 4 | -2
O=C(C[C@@H]1C=C[C@@H](NS(=O)(=O)c2ccccc2)[C@H](CO)O1)NCc1ccc(Cl)c(Cl)c1 | 4 | . | . | -2[16.7 µM] | -16 | 0
Cn1c(SCc2ccccc2F)nnc1-c1ccccn1 | 27 | 54 | 56* | -19 | 5 | 1
O=C(NC1CC1)C1Nc2ccc(OC(F)(F)F)cc2C2C=CCC12 (stereo unspecified) | -4 | -8 | 39* | -54 | -4 | .
Cc1nn(Cc2ccc(Cl)cc2)c(=O)n1N(C)c1ncc(C(F)(F)F)cc1Cl | -3 | . | . | . | -1 | .
COc1ccc([N+](=O)[O-])cc1NC(=O)C(C)OC(=O)c1ccccc1C(=O)c1ccc(Cl)cc1 (stereo unspecified) | . | -11 | . | 85* | . | -3
Cc1cn2c(N)c(/C=C3\C=Nc4ccccc43)c(=O)nc2s1 | . | . | 39* | -13 | . | .
Cc1cccc2c1OCC/C2=N\NC(=O)COc1ccccc1Cl | 70* | 95* | . | -150 | 4 | .
C[C@@H]1CCCCO[C@H](CN(C)Cc2ccc(C(F)(F)F)cc2)[C@@H](C)CN([C@H](C)CO)C(=O)c2cc(NC(=O)Cc3ccccc3)ccc2O1 | -3 | . | . | 12[16.7 µM] | -4 | .
CC(C)(O)C#Cc1ccc(C(=O)NC2CCCCC2)s1 | . | 48 | 7 | -11 | . | -2
SMILES | esBAF inh | MITF act | Wnt bcat act | Env fusion inh | Cneo AK release | ERAP1 HTS inh
[O-]/[N+](=C/c1ccc(F)cc1)c1ccccc1 | 20 | . | 3 | -75 | 4 | .
C[n+]1c2n(c3ccccc31)N=C(c1ccccc1)CS2 | -20 | -24 | -1 | 61*! | -4 | -4
Fc1ccc(-c2csc(N3CCSCC3)n2)cc1 | 46* | 51 | 4 | -30 | -1 | 1
COc1ccc2c(c1)CC/C(=C\C=C\c1ccccc1)C2=O | ? | . | 31* | -12 | -3 | .
CCC(=O)Nc1ccc2c(c1)C(=O)N(C)C[C@@H](OC)[C@H](C)CN(C(=O)Nc1ccccc1F)[C@H](C)CO2 | -2 | . | . | 12[16.7 µM] | 5 | -1
C=CCn1c2ccccc2c(=O)c2cc(C#Cc3ccccn3)ccc21 | 70* | 124* | 26 | -59 | -9 | -1
COc1cc(Nc2c3ccccc3nc3ccccc23)cc(OC)c1OC | 15 | -60 | -2 | -76 | -1 | -25
Cc1ccc(S(=O)(=O)N/N=C2/CC(c3ccccc3)Oc3ccccc32)cc1[N+](=O)[O-] (stereo unspecified) | 41* | . | . | -75 | 5 | .
O=c1c(-c2ccc(O)cc2O)coc2cc(O)cc(O)c12 | 1 | 5 | -2 | . | -1 | .
Cc1sc(NC(=O)c2ccco2)c(CN2CCN(c3ccccc3)CC2)c1C | -13 | -1 | -5 | 63* | 19 | .
Cc1ccc(-n2nnc(-c3ccnc4ccccc34)n2)cc1 | 69* | 94* | 40* | -270 | -2 | 1
CC1=CC(=C2C(=O)c3ccccc3C2=O)C=C(C)N1Cc1ccco1 | . | 40 | 51* | . | . | 3
C[C@H](O)C#Cc1ccc2c(c1)O[C@H](CN(C)Cc1ccccn1)[C@H](C)CN([C@@H](C)CO)S2(=O)=O | -4 | . | . | 2[16.7 µM] | -3 | 0
COc1cc2ccccc2cc1C(=O)Nc1ccccc1N1CCCC1 | -1 | -11 | 0 | 25 | . | -2
CCc1nnc(NC(=O)c2ccc(COc3ccccc3Cl)o2)s1 | -5 | . | 0 | 9 | 2 | 3
C[C@H](CO)N1C[C@H](C)[C@H](CN(C)CC2CCCCC2)Oc2ccc(NS(=O)(=O)c3ccc(Cl)cc3)cc2CC1=O | 0 | . | . | 12[16.7 µM] | -4 | -2
CN(C)S(=O)(=O)c1cccc(NC(=O)CNc2cccc(S(=O)(=O)N3CCCCC3)c2)c1 | 15 | . | -4 | 64* | 1 | 0
COc1cccc(NC(=O)Nc2ccc3c(c2)OC[C@@H](C)NC[C@H](C)[C@@H](OC)CN(C)C3=O)c1 | 9 | . | . | -9[16.7 µM] | 9 | -4
C[C@H]1CN([C@@H](C)CO)C(=O)c2cc(NC(=O)Cc3ccccc3)ccc2O[C@@H]1CN(C)Cc1ccc(C(F)(F)F)cc1 | -5 | . | . | 25[16.7 µM] | 5 | 3
Cc1cccc(-c2nc(C#N)c(N3CCCCC3)o2)c1 | 50* | 72 | 15 | -22 | -1 | 0
CN1C(=O)c2cc(NC(=O)C3CCCCC3)ccc2OC[C@@H]2O[C@@H](CC(=O)NCc3ccccc3F)CC[C@@H]21 | 8 | . | . | 2[16.7 µM] | -2 | -3
N#Cc1cccc(-c2ccc(C3[C@H]4CNC[C@@H]3N4C(=O)Nc3ccc(F)cc3)cc2)c1 (stereo partly specified) | . | . | . | . | . | 1
CC(C)OC(=O)c1ccc2nc3ccccc3nc2c1 | -4 | 6 | 43* | -94 | -3 | -4
